Only some compounds are listed: those with a hit (about 3.1% of all), similar ones and a draw of the others.
KCNQ1 pot: potentiators or activators of KCNQ1 channel, primary screen, cell-based, thallium flux, high-throughput; B-score at 10 µM; AID 2648, 2010; CHO-K1 KCNQ1, thallium flux FluxOR fluorescence; stronger effect = higher value; 0.35% of 310,000 active;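 active = fluorescence ratio B-score, a plate-corrected score, at least three library SD, with initial intensity B-score within 5 SD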
Target sequence (P51787 whole entry, looked up): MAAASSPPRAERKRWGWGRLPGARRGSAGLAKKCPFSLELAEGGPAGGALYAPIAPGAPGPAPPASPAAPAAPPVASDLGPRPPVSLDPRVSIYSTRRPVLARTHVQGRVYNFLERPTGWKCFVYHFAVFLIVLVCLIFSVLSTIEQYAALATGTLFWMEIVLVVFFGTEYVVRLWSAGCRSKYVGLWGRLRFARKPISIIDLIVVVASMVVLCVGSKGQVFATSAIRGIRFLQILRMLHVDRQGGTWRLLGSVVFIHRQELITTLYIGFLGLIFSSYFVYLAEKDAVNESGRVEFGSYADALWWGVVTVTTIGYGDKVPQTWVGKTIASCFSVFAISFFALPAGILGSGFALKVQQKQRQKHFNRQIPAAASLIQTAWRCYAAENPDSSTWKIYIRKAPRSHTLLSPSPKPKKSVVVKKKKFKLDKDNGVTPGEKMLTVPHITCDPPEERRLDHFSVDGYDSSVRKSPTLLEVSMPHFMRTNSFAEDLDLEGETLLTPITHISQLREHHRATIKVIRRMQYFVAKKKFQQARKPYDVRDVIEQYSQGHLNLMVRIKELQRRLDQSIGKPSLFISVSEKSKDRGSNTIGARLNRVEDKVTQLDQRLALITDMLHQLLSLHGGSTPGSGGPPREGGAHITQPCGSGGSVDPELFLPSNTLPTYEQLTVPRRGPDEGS
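Doses: Single concentration per compound, DMSO matched to controls | Test system: KCNQ1-transfected CHO-K1 cells | Timing: 90 min dye loading and 20 min compound exposure, both at room temperature | Measured by: Kinetic FluxOR thallium fluorescence, 10-s 1-Hz baseline, 110-s post-stimulus read | Medium: Assay buffer with matched DMSO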
hERG protect: hERG rescue from dofetilide block, primary screen, cell-based, CHO-hERG, FluxOR thallium flux, dofetilide IC70; Voltage-gated inwardly rectifying potassium channel KCNH2 (Homo sapiens), Q12809; dofetilide IC70 present; activation (rescue from dofetilide block), less the hit threshold, % at 10 µM; 0.51% of 310,000 active;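 active = activation above the mean of controls blocked by dofetilide plus 5 SD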;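 also: thallium influx through hERG after potassium depolarization seen as dye fluorescence rise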
KCNK9 block: KCNK9 potassium channel inhibitors, primary screen, HEK293 cells, thallium flux; FluxOR thallium flux fluorescence; stronger effect = lower value; B-score at 10 µM; 1.2% of 310,000 active; AID 488922, 2010; Potassium channel subfamily K member 9 (Homo sapiens), Q9NPC2;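 active = ratio B-score over 3 SD below the library mean, with starting fluorescence within 5 SD of its mean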;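 also: negative B-score means less thallium flux so channel inhibition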
KCNK3 inh: human KCNK3 channel inhibitors, primary screen, CHO cells, FluxOR thallium flux, B-score; FluxOR fluorescence; stronger effect = lower value; 0.84% of 340,000 active; Potassium channel subfamily K member 3 (Homo sapiens), O14649; B-score at 10 µM;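 active = B-score under library mean minus 4 SD, starting fluorescence ratio at most library mean plus 5 SD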;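 also: more negative B-score means stronger inhibition of thallium flux through KCNK3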
KCNQ1 inh: inhibitors of human KCNQ1 channel, primary screen, cell-based, thallium flux, high-throughput; 1.3% of 310,000 active; B-score at 10 µM; Potassium voltage-gated channel subfamily KQT member 1 (Homo sapiens), P51787; CHO-K1 KCNQ1, FluxOR thallium flux fluorescence; stronger effect = higher value;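 active = compounds whose thallium flux B-score, printed positive for inhibition, exceeds three library SD while starting fluorescence stays within three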;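 also: channel opened by potassium depolarization with thallium stimulus after 20 min compound exposure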
Of the large screens only hits and unclear results are named; the others gave an inactive call; ! = not active in a repeat.

O=C(O)C1CC2CCC1CC2 (configuration not stated)	none (no result: KCNQ1 pot, hERG protect, KCNK9 block, KCNQ1 inh)
O=C(c1ccccc1)c1ccccc1N/C=C/c1nnnn1-c1ccccc1	none
CC1CCN(C(c2ccc(N(C)C)cc2)c2nnnn2Cc2ccc(F)cc2)CC1 (configuration not stated)	none
Cc1ccc(C)c(NC(=O)CN(C)C(=O)c2ccc(S(=O)(=O)N3CCCCCC3)cc2)c1	none (no result: KCNQ1 pot, hERG protect, KCNK9 block, KCNQ1 inh)
COc1cc(/C=N\Nc2nc3ccccc3[nH]2)cc(OC)c1OC	none
COc1ccccc1C(=O)NCCC(=O)N(C)CC(=O)Nc1ccc(C)cc1	none
COc1ccn(C2CCCCO2)c(=O)n1 (configuration not stated)	none (no result: KCNQ1 pot, hERG protect, KCNK9 block, KCNQ1 inh)
CCN1C(=O)/C(=C/c2cccs2)SC1=Nc1ccc(OC)cc1	none
CC(=O)N(\C=C/C=C/C=C1\Sc2ccccc2C1=O)c1ccccc1	KCNQ1 inh 7
CC1Nc2ncnc(N3CCN(c4ccccc4)CC3)c2N(Cc2ccc(Br)cc2)C1=O (configuration not stated)	KCNK9 block -6.75
CCCCCn1c(=S)[nH]c2ncccc2c1=O	KCNQ1 pot 20, hERG protect 11.5
C=CCC1(CC=C)CCCN1C(=O)c1cc(COc2ccccc2SC)on1	KCNQ1 inh 7
CC(C)(C)OC(=O)N(Cc1ccccc1)Cc1cccc(OCc2cccc(NC(=O)c3ccccc3)c2)c1	none (no result: KCNQ1 pot, hERG protect, KCNK9 block, KCNQ1 inh)
O=C(Cn1cnc([N+](=O)[O-])c1)Nc1cc(Oc2ccc(Cl)cc2Cl)cc([N+](=O)[O-])c1	KCNQ1 inh 8
COc1ccc(CNC(=O)C(=O)NCC2OCCN2S(=O)(=O)c2cccs2)cc1 (configuration not stated)	none
CN(C)N1C(=O)/C(=C/c2ccco2)SC1=Nc1ccccc1	none
Cc1ccc(-n2nc(C(=O)c3ccccc3)n3c(=O)c(Cc4ccccc4)nnc23)cc1	none
COC(=O)[C@H](CCSC)NC(=O)Nc1ccc(S(N)(=O)=O)cc1	none
O=C1c2cccc3cccc(c23)C(=O)C1(O)O	hERG protect 8.0
O=C(Nc1ncc([N+](=O)[O-])s1)c1cccs1	KCNQ1 inh 6!
Cc1ccc(OCC(=O)NNC(=S)NC(=O)c2cccs2)c(C)c1	KCNQ1 pot 34
COCCn1c(=S)[nH]c2ccccc21	none
CCn1c(SCC(=O)Nc2nc3ccccc3s2)nc2c(c1=O)SC(C)C2 (configuration not stated)	none (no result: KCNK3 inh)
COc1cc2c(cc1NC(=O)CSc1ccccn1)oc1ccccc12	KCNK9 block -7.3
C/C(=N/NC(=S)Nc1cccc(C)c1)c1cccc([N+](=O)[O-])c1	KCNQ1 pot 10
O=C(OCc1ccc(F)cc1)c1cc(S(=O)(=O)N2CCCCC2)ccc1N1CCOCC1	none
O=C(Nc1ccccc1)OCCOc1ccccc1	none
CCOc1ncccc1C(=O)OCC(=O)Nc1cc(S(=O)(=O)N2CCOCC2)ccc1C	none
Cc1ccc(NCc2ccccc2OCc2ccccc2F)cc1	KCNQ1 inh 8
Cc1ccccc1N(C(=O)c1cccs1)c1nc2ccccc2s1	KCNQ1 inh 7
O=C(Cn1cnc2c(OCc3ccccc3)ncnc21)N[C@H](CO)Cc1cc2ccccc2[nH]1	none (no result: KCNQ1 pot, hERG protect, KCNK9 block, KCNQ1 inh)
N#CC1=C(N)Oc2cc(O)c(Cl)cc2C1c1ccccc1F (configuration not stated)	KCNQ1 inh 14
Cc1c(C(=O)NN)[nH]c2ccc([N+](=O)[O-])cc12	none
Cc1nc(NCc2cccnc2)c2c3c(sc2n1)CC(C)CC3 (configuration not stated)	KCNQ1 pot 38, hERG protect 52
COc1ccc(S(=O)(=O)N2CCN(Cc3cccc(Cl)c3)CC2)cc1	none
O=[N+]([O-])c1ccc(N2N=C(c3ccco3)CC2c2ccccc2)cc1 (configuration not stated)	KCNQ1 inh 11
O=C(Nc1ncc([N+](=O)[O-])s1)c1ccccc1Br	KCNQ1 inh 8
O=C(Nc1ccc(NC(=O)C2CC2)nc1)c1cccnc1	hERG protect 4.9
CCCCC/C=N/NC(=O)c1[nH]c2ccc([N+](=O)[O-])cc2c1C	none
O=C(NCc1ccccn1)C1CCN(Cc2cccc(OCc3ccccc3)c2)CC1	KCNQ1 pot 8
c1ccc(C(c2ccccc2)N2CCN(C(c3ccccn3)c3nnnn3C3CCCC3)CC2)cc1 (configuration not stated)	KCNK9 block -15.3
COc1ccc(C)cc1N(C(=O)COc1ccccc1)c1nc2ccccc2s1	none
COC(CNC(=O)Cn1nc(Cc2ccncc2)c2ccccc2c1=O)OC	none
CCOC(=O)COc1ccccc1/C=N\NC(=O)c1cc2c(ccc3ccccc32)o1	KCNK9 block -6.84, KCNQ1 inh 10
O=C1C=C(c2ccccc2)OC(=O)C1C(=O)c1ccccc1 (configuration not stated)	hERG protect 5.4
CCOc1cc(C(=O)Nc2cc3c(cc2N2CCOCC2)n(C)c(=O)n3C)cc(OCC)c1OCC	none
O=C(N/N=C/c1c[nH]c2ccccc12)c1cc(Cl)ccc1O	none
Cc1ccc(NC(=O)CN2C(=O)S/C(=C\c3cccn3-c3cccc(C(=O)O)c3)C2=O)c(C)c1	hERG protect 5.4
c1ccc(N2N=C(c3cccs3)CC2c2ccco2)cc1 (configuration not stated)	none (no result: KCNQ1 pot, hERG protect, KCNK9 block, KCNQ1 inh)
C=CCn1c(=NC(=O)C2COc3ccccc3O2)sc2cccc(OC)c21 (configuration not stated)	KCNK9 block -7.4
CC1CCN(C(=S)NC(=O)c2ccc(F)cc2)CC1	none (no result: KCNQ1 pot, hERG protect, KCNK9 block, KCNQ1 inh)
COc1ccc(C(c2c(NC(=O)c3ccco3)sc(C)c2C)N2CCOCC2)cc1 (configuration not stated)	KCNK3 inh -10.8 (no result: KCNQ1 pot, hERG protect, KCNK9 block, KCNQ1 inh)
COc1ccccc1-c1noc(CSc2nc(N)cc(=O)[nH]2)n1	none
Cc1[nH]c2ccc(F)cc2c1CCN(Cc1ccncc1)C(=S)Nc1ccc(F)cc1	KCNK9 block -7.12
CC(C)c1ccc(NC(=O)CSc2n[nH]c(=O)n2C2CC2)cc1	none
O=C(NCCCN1CCOCC1)NC12CC3CC(CC(C3)C1)C2	KCNQ1 inh 6
O=C(Cc1ccccc1)N/N=C/c1ccc2cccc(O)c2n1	hERG protect 9.4
O=C(NNC(=O)C1CCC1)c1ccc(Cl)cc1	none
O=C1c2cccc3cccc(c23)N1Cc1ccc(F)cc1	none

From PubChem
